Activity calls are given as the source filed them.
Experiments:
[1] = Cytotoxicity against African green monkey BSC1 cells after 24 to 72 hrs by light microscopic analysis; format: cell-based, BSC-1; settings: chlorocebus aethiops
How it was run: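 BSC-1 monkey kidney cells incubated with drug at 37 °C, dissolved in 10% Me₂SO in water. Cell destruction was scored by light microscopy at 24, 48 and 72 h. Toxicity was defined as cell death within 2 days. The maximal nontoxic concentration is the nontoxic level whose twofold increase causes toxicity.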

[2] = test system: BSC-1; assay: Inhibition of Herpes simplex virus 1 HF DNA polymerase-mediated DNA synthesis in African green monkey BSC1 cell nucleus after 60 mins by [3H]-TTP incorporation assay relative to control; format: cell-based; settings: Human alphaherpesvirus 1
How it was run: (§1)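 Nuclei were taken from BSC-1 cells 20 h after HSV-1 infection by Dounce homogenization and low-speed spin. They were washed and incubated with drug for 60 min at 37 °C: 8 × 10⁶ nuclei, 80 mM K phosphate pH 7.4, 250 mM sucrose, 6 mM MgCl₂, 0.4 mM CaCl₂, 0.04 mM dATP/dGTP/dCTP, [³H]TTP, 1 mM ATP, PEP/pyruvate kinase, 5 mM EGTA. Read-out was TCA-precipitable radioactivity.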

[3] = test system: Human alphaherpesvirus 1; assay: Antiviral activity against Herpes simplex virus 1 HF infected in African green monkey BSC1 cells assessed as inhibition of viral progeny production at 50 ug/ml after 20 to 24 hrs by plaque reduction assay relative to control; format: functional; settings: Human alphaherpesvirus 1, HF, BSC-1
How it was run: (§2)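 BSC-1 monkey kidney monolayers in DMEM with 10% fetal bovine serum, infected with HSV-1 strain HF at 10 pfu/cell. Drug, in 10% Me2SO in water, added at infection at the highest noncytotoxic concentration. Cultures held 20–24 h at 37 °C, then sonicated. Progeny titred by plaque assay on BSC-1 (3 h adsorption, agar overlay, 72 h, gentian violet). Inhibition is plaque count with drug versus without.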

[4] = test system: Human alphaherpesvirus 1; assay: Antiviral activity against Herpes simplex virus 1 HF infected in African green monkey BSC1 cells assessed as inhibition of viral progeny production at 200 ug/ml after 20 to 24 hrs by plaque reduction assay relative to control; format: functional; settings: Human alphaherpesvirus 1, HF, BSC-1; how it was run: as §2
[5] = test system: BSC-1; assay: Inhibition of Herpes simplex virus 1 HF DNA polymerase-mediated DNA synthesis in African green monkey BSC1 cell nucleus at 200 ug/ml after 60 mins by [3H]-TTP incorporation assay relative to control; format: cell-based; settings: Human alphaherpesvirus 1; how it was run: as §1
[6] = test system: BSC-1; assay: Inhibition of Herpes simplex virus 1 HF DNA polymerase-mediated DNA synthesis in African green monkey BSC1 cell nucleus at 400 ug/ml after 60 mins by [3H]-TTP incorporation assay relative to control; format: cell-based; settings: Human alphaherpesvirus 1; how it was run: as §1
[7] = test system: Human alphaherpesvirus 1; assay: Antiviral activity against Herpes simplex virus 1 HF infected in African green monkey BSC1 cells assessed as inhibition of viral progeny production at 25 ug/ml after 20 to 24 hrs by plaque reduction assay relative to control; format: functional; settings: Human alphaherpesvirus 1, HF, BSC-1; how it was run: as §2
[8] = test system: BSC-1; assay: Inhibition of Herpes simplex virus 1 HF DNA polymerase-mediated DNA synthesis isolated from virus-infected African green monkey BSC1 cells at 25 to 400 ug/ml by [3H]-TTP incorporation assay; format: cell-free; settings: Human alphaherpesvirus 1
How it was run: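 HSV DNA polymerase came from nuclear extracts of BSC-1 cells 12 h post-infection, via 70% ammonium sulfate precipitation and sucrose gradients. Assay: 250 mM KCl, 2 mM MgCl₂, 0.05 mM dGTP/dATP/dCTP, 0.01 mM TTP plus [³H]TTP, 500 µg/mL activated calf thymus DNA, 10 mM Tris-HCl pH 8.1, 0.5 µg/mL BSA. Inhibition relative to drug-free reactions.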

[9] = test system: BSC-1; assay: Inhibition of Herpes simplex virus 1 HF DNA polymerase-mediated DNA synthesis in African green monkey BSC1 cell nucleus at 25 to 300 ug/ml after 60 mins by [3H]-TTP incorporation assay relative to control; format: cell-based; settings: Human alphaherpesvirus 1; how it was run: as §1

SMILES: Cn1cc(NC(=O)c2cc(NC(=O)c3cc([N+](=O)[O-])cn3C)cn2C)cc1C(=O)NCC(=N)N
- MNTC [1]: 50 µg/mL
- inhibition of viral DNA synthesis (active/not active) [2]: inactive
- inhibition at 50 µg/mL [3]: 98.1%

SMILES: CC(CC(=N)N)NC(=O)c1cc(NC(=O)c2cc(NC(=O)c3cc(NC=O)cn3C)cn2C)cn1C (stereo not drawn)
- MNTC [1]: > 200 µg/mL
- inhibition at 200 µg/mL [4]: 48%
- inhibition [5]: 86%
- inhibition [6]: Active

SMILES: Cn1cc(NC(=O)c2cc(NC(=O)c3cc(NC=O)cn3C)cn2C)cc1C(=O)NCCC(=N)N
- MNTC [1]: 25 µg/mL
- inhibition at 25 µg/mL [7]: 99.7%
- inhibition [5]: 95%
- inhibition [6]: Active
- inhibition [8]: Active

SMILES: Cn1cc(NC=O)cc1C(=O)Nc1cc(C(=O)Nc2cc(C(=O)Nc3ccccc3C(=N)N)n(C)c2)n(C)c1
- MNTC [1]: > 200 µg/mL
- inhibition at 200 µg/mL [4]: 96.7%
- inhibition [5]: 65%
- inhibition [6]: Active

SMILES: Cn1cc(NC(=O)c2cc(NC(=O)c3cc([N+](=O)[O-])cn3C)cn2C)cc1C(=O)Nc1cccc(C(=N)N)c1
- MNTC [1]: > 200 µg/mL
- inhibition of viral DNA synthesis (active/not active) [2]: inactive
- inhibition at 200 µg/mL [4]: 97.2%

SMILES: Cn1cc(NC(=O)c2cc([N+](=O)[O-])cn2C)cc1C(=O)Nc1cc(C(=O)Nc2ccccc2C(=N)N)n(C)c1
- MNTC [1]: > 200 µg/mL
- inhibition of viral DNA synthesis (active/not active) [2]: inactive
- inhibition at 200 µg/mL [4]: 96.9%

SMILES: Cn1cc(NC(=O)c2cc(NC(=O)c3cc(NC=O)cn3C)cn2C)cc1C(=O)NCCC#N
- MNTC [1]: > 200 µg/mL
- inhibition at 200 µg/mL [4]: 65.5%
- inhibition [5]: 65%
- inhibition [6]: Active

SMILES: Cn1cc(NC(=O)c2cc(NC(=O)c3cc([N+](=O)[O-])cn3C)cn2C)cc1C(=O)Nc1ccc(C(=N)N)cc1
- MNTC [1]: > 200 µg/mL
- inhibition of viral DNA synthesis (active/not active) [2]: inactive
- inhibition at 200 µg/mL [4]: 94.8%

SMILES: CC(CC#N)NC(=O)c1cc(NC(=O)c2cc(NC(=O)c3cc(NC=O)cn3C)cn2C)cn1C (stereo not drawn)
- MNTC [1]: > 200 µg/mL
- inhibition [9]: Active
- inhibition at 200 µg/mL [4]: 84.6%
- inhibition [5]: < 42%
- inhibition [6]: Active

SMILES: CC(CC(=N)N)NC(=O)c1cc(NC(=O)c2cc(NC(=O)c3cc([N+](=O)[O-])cn3C)cn2C)cn1C (stereo not drawn)
- MNTC [1]: > 200 µg/mL
- inhibition of viral DNA synthesis (active/not active) [2]: Active
- inhibition at 200 µg/mL [4]: 93.7%

SMILES: Cn1cc(NC(=O)c2cc(NC(=O)c3cc([N+](=O)[O-])cn3C)cn2C)cc1C(=O)NCCC(=N)N
- MNTC [1]: > 200 µg/mL
- inhibition of viral DNA synthesis (active/not active) [2]: Active
- inhibition at 200 µg/mL [4]: 86.5%

SMILES: Cn1cc(NC=O)cc1C(=O)Nc1cc(C(=O)Nc2cc(C(=O)Nc3cccc(C(=N)N)c3)n(C)c2)n(C)c1
- MNTC [1]: > 200 µg/mL
- inhibition at 200 µg/mL [4]: 97.1%
- inhibition [5]: 65%
- inhibition [6]: Active
- inhibition [8]: Active

SMILES: Cn1cc(NC(=O)c2cc(NC(=O)c3cc(NC=O)cn3C)cn2C)cc1C(=O)NCC(=N)N
- MNTC [1]: > 200 µg/mL
- inhibition at 200 µg/mL [4]: 61%
- inhibition [5]: 65%
- inhibition [6]: Active

SMILES: Cn1cc(NC=O)cc1C(=O)Nc1cc(C(=O)Nc2cc(C(=O)Nc3ccc(C(=N)N)cc3)n(C)c2)n(C)c1
- MNTC [1]: > 200 µg/mL
- inhibition at 200 µg/mL [4]: 76.4%
- inhibition [5]: < 42%
- inhibition [6]: Active

Reference: ChEMBL document CHEMBL3244017, “Structure--activity relationships of pyrrole amidine antiviral antibiotics. 1. Modifications of the alkylamidine side chain” (J Med Chem, 1979)
